Tests used:
Brain [1] = test: Biodistribution in naive rat brain assessed per gram of tissue at 118 +/- 40 MBq, iv after 18 mins by positron emission tomography; assay type: ADME, organism-based; details: in vivo, 0.3 h
Outline: (§1)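 Naïve rats under 1.5-2% isoflurane with femoral artery and vein catheters; [11C]-tracer 118±40 MBq i.v. bolus over ~30 s; dynamic microPET. Scan 1: unlabeled compound 5 mg/kg i.v. at 60 min, then 90 min more acquisition; scan 2 given 2 h after unlabeled dose. Whole-brain TACs as %ID/g; arterial blood sampled serially and gamma counted. n=3, mean ± SD.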

Brain [2] = test: Biodistribution in naive rat brain assessed per gram of tissue at 118 +/- 40 MBq, iv after 0.6 mins by positron emission tomography; assay type: ADME, organism-based; details: in vivo, 0.01 h; outline: as §1
[3] = Ratio of drug level in wild type mouse brain to naive rat brain; assay type: ADME, tissue-based; details: in vivo
Outline: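 Whole-brain %ID/g at 18 min after i.v. [11C]-1, from dynamic PET. Wild-type female FVB mice received 42±6 MBq via tail vein. Naive rats (baseline scan, before any unlabeled compound) received 118±40 MBq via femoral vein catheter. Both groups under isoflurane; n=3 each.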

Blood [4] = test: Biodistribution in naive rat blood assessed per gram of tissue at 118 +/- 40 MBq, iv after 20 mins by gamma counting; assay type: ADME, organism-based; details: in vivo; outline: as §1
Brain [5] = test: Ratio of drug level in Mdr1a/b knockout mouse brain to wild type mouse brain; assay type: ADME, tissue-based; details: in vivo
Outline: (§2)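 Wild-type FVB, Mdr1a/b(-/-) and Bcrp1(-/-) female mice (25-30 g), isoflurane-anesthetized and kept warm. [11C]-1 42±6 MBq i.v. bolus via tail vein, with a 60-min dynamic microPET scan started at injection. Whole-brain %ID/g read from time-activity curves at 18 min; knockout/wild-type ratios taken at 18 min; n=3; two-tailed unpaired t-test.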

Brain [6] = test: Ratio of drug level in Bcrp1 knockout mouse brain to wild type mouse brain; assay type: ADME, tissue-based; details: in vivo; outline: as §2
Brain [7] = test: Biodistribution in wild type mouse brain assessed per gram of tissue, iv after 18 mins; details: in vivo, 0.3 h
Brain [8] = test: Biodistribution in Bcrp1 knockout mouse brain assessed per gram of tissue, iv after 18 mins; details: in vivo, 0.3 h
Brain [9] = test: Biodistribution in Mdr1a/b knockout mouse brain assessed per gram of tissue, iv after 18 mins; details: in vivo, 0.3 h
Blood [10] = test: Biodistribution in wild type mouse blood assessed per gram of tissue at 42 +/- 6 MBq, iv after 20 mins by gamma counting; details: in vivo
Blood [11] = test: Biodistribution in Bcrp1 knockout mouse blood assessed per gram of tissue at 42 +/- 6 MBq, iv after 20 mins by gamma counting; details: in vivo
Blood [12] = test: Biodistribution in Mdr1a/b knockout mouse blood assessed per gram of tissue at 42 +/- 6 MBq, iv after 20 mins by gamma counting; details: in vivo
Brain [13] = test: Biodistribution in naive rat brain assessed per gram of tissue at 118 +/- 40 MBq, iv after 130 mins by positron emission tomography; assay type: ADME, organism-based; details: in vivo; outline: as §1
Brain [14] = test: Biodistribution in naive rat brain assessed per gram of tissue at 118 +/- 40 MBq, iv administered 2 hrs after unlabeled elacridar infusion measured after 18 mins by positron emission tomography; assay type: ADME, organism-based; details: in vivo, 0.3 h; outline: as §1
Brain [15] = test: Ratio of drug level in naive rat brain at 118 +/- 40 MBq, iv administered 2 hrs after unlabeled elacridar infusion to drug level in naive rat brain at 118 +/- 40 MBq, iv administered before unlabeled elacridar infusion; assay type: ADME, organism-based; details: in vivo
Outline: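 Naive rats under isoflurane with femoral artery and vein catheters; n=3. Scan 1: [11C]-1 118±40 MBq i.v. bolus over about 30 s, then dynamic PET. At 60 min, unlabeled 1 (5 mg/kg) i.v. over about 20 s, then 90 min more imaging. Scan 2 run 2 h after unlabeled dose. Whole-brain %ID/g at 18 min compared as scan 2/scan 1; two-tailed paired t-test.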

[16] = Inhibition of P-gp-mediated [3H]daunorubicin transport in Wistar rat hepatocytes by scintillation counting; assay type: cell-based; details: hepatocyte
Rattus norvegicus = organism: Rattus norvegicus; details: Sprague-Dawley, 10 M
Caco-2 = test: Ratio of permeability from basolateral to apical side over apical to basolateral side in human Caco-2 cells
Brain [17] = test: Biodistribution of rat brain at 20 MBq, iv after 30 mins post-injection in presence of cyclosporine A treated before compound infusion relative to basal level; assay type: ADME, organism-based; details: in vivo, 0.5 h

COc1cc2c(cc1OC)CN(CCc1ccc(NC(=O)c3cccc4c(=O)c5cccc(O[11CH3])c5[nH]c34)cc1)CC2
Drug uptake (Brain [1]): 0.07 %ID
Drug uptake (Brain [2]): 0.23 %ID
Ratio [3]: 10
Drug uptake (Blood [4]): 0.02 %ID
Ratio (Brain [5]): 2.5
Ratio (Brain [6]): 1.3
Drug uptake (Brain [7]): 0.72 %ID
Drug uptake (Brain [8]): 0.9 %ID
Drug uptake (Brain [9]): 1.8 %ID
Drug uptake (Blood [10]): 0.97 %ID
Drug uptake (Blood [11]): 0.89 %ID
Drug uptake (Blood [12]): 0.64 %ID

COc1cc2c(cc1OC)CN(CCc1ccc(NC(=O)c3cccc4c(=O)c5cccc(OC)c5[nH]c34)cc1)CC2
Drug uptake (Brain [13]): 0.28 %ID
Drug uptake (Brain [14]): 0.4 %ID
Ratio (Brain [15]): 5.4
Ki [16]: 35 nM
inhibition (Rattus norvegicus): 63%
Ratio (Caco-2): < 2

[11CH3]OC(=O)c1cnc2n1CCc1ccccc1C2=C1CCN(CCc2ccc(OCc3ccc4ccccc4n3)cc2)CC1
fold change (FC) (Brain [17]): 6

From ChEMBL document CHEMBL1156019, “Synthesis and small-animal positron emission tomography evaluation of [11C]-elacridar as a radiotracer to assess the distribution of P-glycoprotein at the blood-brain barrier” (J Med Chem, 2009)
